mIAP activ = activators of mouse IAP, primary screen, biochemical, luminescence, uHTS; intestinal alkaline phosphatase [Mus musculus]; 0.24% of 330,000 active; muIAP, CDP-Star luminescence, 30 min; active compounds read high; 1 = vehicle-only enzyme signal, 0 = enzyme-free wells; activation factor at 10 µM;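 active = activation factor of at least 2 at 20 µM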
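Assay system: mouse IAP enzyme; Reagent: CDP-Star chemiluminescent phosphatase substrate; Compound: DMSO-dissolved test compounds; Incubation: 30 min, room temperature; Technique: luminescence from enzymatic CDP-Star hydrolysis; Controls: DMSO-only wells and no-enzyme negative control.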
hIAP act = human IAP activators, primary screen, biochemical, luminescence, uHTS | purified human IAP, CDP-Star luminescence, 30 min; active compounds read high; 1 = vehicle-only enzyme, 0 = enzyme-free background | 0.16% of 330,000 active | AID 2524, 2010 | activation factor at 10 µM | Intestinal-type alkaline phosphatase (Homo sapiens), P09923;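 active = activation factor of the enzyme at least 2-fold when tested at 20 µM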
hIAP block = human IAP inhibitors, primary screen, biochemical, luminescence, uHTS. purified IAP, CDP-Star luminescence, 30 min. inhibition, % at 10 µM. 0.12% of 330,000 active;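 active = inhibition reaching a set limit with compound at 10 µM in the primary screen, cut at about 35% in these data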
mIAP block = inhibitors of mouse IAP, primary screen, biochemical, luminescence, uHTS | purified mouse IAP, CDP-Star luminescence, 30 min | 0.2% of 330,000 active | inhibition, % at 10 µM;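 active = inhibition of at least 40% at 10 µM in the primary screen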
bIAP inh = bovine intestinal alkaline phosphatase inhibitors, primary screen, selectivity assay for TNAP inhibitor project, biochemical, bovine IAP, CDP-star luminescence. 190,000 tested, under 10 active. alkaline phosphatase, intestinal [Bos taurus]. purified bovine IAP, 30 min. inhibition, % at 20 µM;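 active = over 50% inhibition of intestinal alkaline phosphatase at 20 µM in the single-dose screen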
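Assay system: bovine IAP enzyme; medium: DEA buffer 100 mM, pH 9.8, with MgCl2 1.0 mM, ZnCl2 0.02 mM; doses: 20 µM single dose; incubation: enzyme reaction for 30 min at room temperature; detection: CDP-star luminescence signal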
bIAP activator = bovine intestinal alkaline phosphatase activators, primary screen, biochemical, bovine IAP, CDP-star luminescence; purified bovine IAP, 30 min; active compounds read high; fold of DMSO-control signal, blank-subtracted; alkaline phosphatase, intestinal [Bos taurus]; activation factor at 20 µM; 0.17% of 200,000 active;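 active = activation factor of 2 or more at 20 µM, a signal rise over negative controls twice the positive control's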
hIAP act confirm = human IAP activators, confirmation, biochemical, luminescence, single concentration, uHTS hits; shares compounds with hIAP act; purified IAP, CDP-Star luminescence, 30 min; active compounds read low; activation (%Activity, negative = activation), % at 8.3 µM; 10% of 880 active;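 active = at least twofold enzyme activation in any of six single-dose repeats, which the averaged readout prints as negative percent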
Hits are given with their value; n = inactive; x = no result shown. A selection: hits, their analogues and other compounds. The true share with any hit is near 0.79%.

SMILES	mIAP activ	hIAP act	hIAP block	mIAP block	bIAP inh	bIAP activator	hIAP act confirm
CC(C)N1C(=O)C(=O)N(CC(=O)N2c3ccccc3NC(=O)CC2C)C1=O (stereo unspecified)	n	n	n	n	x	x	x
CCCCCN(C(=O)CCC(=O)OC(C)C(=O)c1ccccc1)c1c(N)n(CCCC)c(=O)[nH]c1=O (stereo unspecified)	n	n	n	n	x	x	x
COC(=O)c1ccc(NC(=O)Nc2ccc(F)cc2)cc1	n	n	n	n	n	n	x
O=C1c2ccccc2-c2onc3c(N4CCN(CCO)CC4)cc(N4CCN(C(=O)c5ccco5)CC4)c1c23	n	n	n	n	x	x	x
CCN1CCN(C(=O)Cn2cnc3sc(C)c(S(=O)(=O)N4CCN(c5ncccn5)CC4)c3c2=O)CC1	n	n	n	n	n	n	x
C[C@@H](NC(=O)c1[nH]cnc1C(=O)Nc1ccon1)c1ccccc1	n	2.1	n	n	x	x	-80
O=C(/C=C/c1ccccc1)OCCN1C(=O)c2ccccc2C1=O	n	n	n	n	x	x	x
C=CCn1c(O)c(N=Nc2ccccc2O)c2ccccc21	n	2.2	n	n	x	x	n
C[C@H](CO)N1C[C@H](C)[C@@H](CN(C)C(=O)NC2CCCCC2)Oc2c(NC(=O)c3ccncc3)cccc2C1=O	n	n	n	n	x	x	x
Cc1ccc(S(=O)(=O)Nc2ccc(Cl)cc2C(=O)c2ccc(F)cc2)cc1	n	n	n	n	n	n	x
Cc1ccc(S(=O)(=O)NC(CC(=O)NCC2CCCO2)c2ccco2)cc1 (stereo unspecified)	n	n	39	n	n	n	n
Cn1ccnc1SCc1ccc(Cl)cc1Cl	n	2.2	n	n	x	x	n
COc1ccccc1[C@H]1C(c2cccc(C)c2)=NN(c2ccccc2)[C@@H]1CO	n	x	x	n	x	x	x
COc1ccc(-c2nnc(SCC(=O)N3CCOCC3)n2C)cc1OC	n	2.3	n	n	n	n	n
CC1CCCC(NC(=O)COC(=O)c2cc(=O)[nH]c3ccccc23)C1C (stereo unspecified)	n	n	n	n	x	x	x
COc1cccc(CN(C)C(=O)CN2C(=O)NC(c3ccccc3)(c3ccccc3)C2=O)c1	n	n	n	n	x	x	x
NC(=S)NN=Cc1ccc(-c2ccc(S(=O)(=O)Nc3ncccn3)cc2)o1	n	n	n	42.2	x	x	x
COC(=O)CSc1nc2cc3c(cc2cc1C)OCO3	n	n	n	n	n	n	x
Cc1ccc(F)c(NC=C2C(=O)OC(C)(C)OC2=O)c1	n	n	n	n	n	n	x
COc1ccc(CN2CC(C(=O)N3CC(C)CC(C)C3)CC2=O)cc1 (stereo unspecified)	n	n	n	n	x	x	x
O=C(NCCS(=O)(=O)N1CCN(c2cccc(Cl)c2)CC1)c1ccc2c(c1)OCO2	n	n	n	n	x	x	x
Oc1ccc(Br)cc1-c1cc(-c2ccco2)[nH]n1	n	n	n	n	n	n	x
O=C1c2ccccc2C(=O)N1Cc1ccc2c(c1)OCO2	n	2	n	n	n	n	n
Cc1cn(CC(=O)c2ccccc2)c2ccccc12	n	n	n	n	x	x	x
COc1ccc(CNS(=O)(=O)c2cccc(S(=O)(=O)N3CCOCC3)c2)cc1	n	n	36	n	n	n	n
COc1ccc(C(=O)NC(=S)NNC(=O)c2ccccc2O)cc1	n	2.3	n	n	x	x	n
CC(C)(C)c1cccc(C2(O)C(=O)c3ccccc3C2=O)c1O	n	n	58.1	n	x	x	n
CCCOC(=O)c1ccc(NC(=O)Oc2ccccc2)cc1	n	n	n	n	n	2.6	x
O=c1oc(-c2ccc(O)c(O)c2)cc2cccc(O)c12	n	n	n	n	x	x	x

Assay outcomes as filed in PubChem.
